Screens as filed in PubChem BioAssay.
Most compounds without a hit are left out; they make up all but 2.7% or so of the library.
bovine MsrA act – activators of bovine methionine sulfoxide reductase A; purified bovine MsrA, absorbance read-out; activation, % at 10.6 µM; hit rate 0.3% among 360,000; in the data active = activation above about 7.5%
ARFGAP1 inh – inhibitors of rat ARFGAP1 | Q62848 | Arfgap1-stimulated ARF1 GTP hydrolysis, GDP FP detection | inhibition, % at 16.5 µM | hit rate 0.26% among 360,000 | AID 651572;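 active = inhibition above a per-plate limit, mean inhibition of low control wells plus 3 SD, cut at about 25% in these data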
Target sequence (Q62848 1-136 limits assumed): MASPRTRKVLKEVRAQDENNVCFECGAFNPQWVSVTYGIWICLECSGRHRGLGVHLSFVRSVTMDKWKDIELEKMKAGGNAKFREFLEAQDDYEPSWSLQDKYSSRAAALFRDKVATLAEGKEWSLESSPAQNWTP
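Assay system: Rat Arfgap1 GAP domain (His6, aa 1-136), purified enzyme | Buffer or medium: HEPES 25 mM pH 7.5, NaCl 150 mM, MgCl2, DTT | Schedule: GTP hydrolysis reaction 2 h at 25 °C | Signal: FP of antibody-bound GDP Alexa 633 tracer, ex 620/em 688 nm | Measure: Percent inhibition of Arfgap1-stimulated GTP hydrolysis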
MsrA inh – bovine MsrA inhibition; AID 651718; purified bovine MsrA, absorbance read-out; inhibition, % at 15.5 µM; hit rate 0.75% among 360,000; in the data active = inhibition above about 4.5%
Rev-erbA mod – modulators of human Rev-erb alpha DNA binding | hit rate 0.79% among 370,000 | activity, % at 10 µM | Rev-erbα–FITC-DNA binding, fluorescence polarization, 90 min | P20393;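 active = activity above about 14%, limit read from the data; passing the limit was not always enough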
ASAP1 inh – blocks human ASAP1-stimulated Arf1 GTP hydrolysis; Q9ULH1; GDP FP detection; inhibition, % at 16.5 µM; hit rate 0.19% among 360,000; AID 624377; in the data active = inhibition above about 25%
sPLA2-III inh – Blocks human group III sPLA2 activity; Q9NZ20; QFRET BODIPY PC-A2 liposome hydrolysis, fluorescence; inhibition, % at 12.2 µM; hit rate 0.56% among 370,000;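 active = inhibition above mean plus 3 SD of compounds lying within the high and low control bounds, cut at about 19% in these data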
NR1D1 mod conf – confirmation of modulators of human Rev-erb alpha DNA binding; shares compounds with Rev-erbA mod; Rev-erb alpha FITC-DNA binding, fluorescence polarization, 90 min; activation, % at 25 µM; hit rate 61% among 3,000; AID 1259319;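 active = activation at or above a set limit, or at least 3 SD above the negative control mean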
RORg counter – RORgamma DNA-binding activity, dose-response counter-screen; IC50, µM; shares compounds with Rev-erbA mod; AID 1259320; purified RORgamma protein-FITC-DNA binding, fluorescence polarization; hit rate 8% among 910;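 active = Compounds whose fitted half-maximal concentration for disrupting protein-DNA binding is below 10 micromolar; the record names Rev-erb in its text, so the target is in doubt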
Of the large screens only hits and unclear results are named; the others gave an inactive call (follow-up assays come after a bar, where shown); ! = a repeat was not active.

N#Cc1cc2ccccc2nc1SCc1cccnc1	none
COc1ccc(C(C)=O)cc1COC(=O)c1ccc(OCc2c(C)noc2C)cc1	Rev-erbA mod 16.3 | NR1D1 mod conf inactive
O=C(Cc1sc(-c2ccccc2)nc1-c1ccccc1)Nc1ccc(Cl)cc1	Rev-erbA mod 25 | NR1D1 mod conf 33 | RORg counter inactive
COc1ccc(CC(=O)NCc2ccc3c(c2)OCO3)cc1	none
Cc1nc(SCc2nc3ccc(C(=O)c4ccccc4)cc3[nH]2)c2oc3ccccc3c2n1	Rev-erbA mod 63.3 | NR1D1 mod conf 75.5
O=C(CCn1c(=O)c2cccn2c2cccnc21)NCc1cccc(Cl)c1	Rev-erbA mod 64 | NR1D1 mod conf 64 | RORg counter 4.3
CC(C)(C)C(=O)Nc1ccc2oc(-c3cc(F)c(F)cc3Cl)nc2c1	Rev-erbA mod 22.3 | NR1D1 mod conf inactive
Cc1cc(OC(C)C(=O)NCc2cccnc2)c2c(C)c(Cc3ccccc3)c(=O)oc2c1 (stereo not drawn)	Rev-erbA mod 106.6 | NR1D1 mod conf 104.5 | RORg counter inactive
O=C1CCCC2=C1C1(CCCC1)N=C(Nc1nc3ccccc3o1)N2	Rev-erbA mod 21! | NR1D1 mod conf inactive
O=C(c1ccco1)N1C(=O)c2cccc3cccc1c23	none
O=C(OCc1cn(Cc2cccc(C(F)(F)F)c2)nn1)N1CCOCC1	none (no result: bovine MsrA act, ARFGAP1 inh, MsrA inh, ASAP1 inh)
CC(C)Cc1nc2sc3c(SCC(N)=O)ncnc3c2c2c1CCC2	Rev-erbA mod 369 | NR1D1 mod conf 568 | RORg counter inactive
Cn1cc([C@]2(O)C(=O)Nc3ccc(OC(F)(F)F)cc32)c2ccccc21	none (no result: bovine MsrA act)
O=C(Nc1nnc(C(F)(F)F)s1)c1ccc(Br)s1	none
COc1cccc(/C=N/NC(=O)C(=O)N/N=C/c2cccc(OC)c2O)c1O	none
CCc1nnc(NC(=O)CSc2nc3c(cc2C#N)CCCC3)s1	Rev-erbA mod 34 | NR1D1 mod conf 23
COC(=O)c1cccc(S(=O)(=O)N2CCC(c3nc4ccccc4o3)CC2)c1	none
COC(=O)c1ccccc1NC(=O)C1=CC(c2cccs2)=NS(=O)(=O)N1C	Rev-erbA mod 52.0 | NR1D1 mod conf 31.7 | RORg counter 3.02
COc1cc(C(=O)Nc2ccc(NC(=O)c3ccccc3)nc2)cc(OC)c1OC	none
COc1ccc(-n2nnnc2C(c2ccccc2)N2CCN(C/C=C/c3ccccc3)CC2)cc1 (stereo not drawn)	none
Cc1ccccc1NC(=O)CSc1nnc(-c2ccccc2)n1-c1ccccc1	Rev-erbA mod 37 | NR1D1 mod conf 21
COc1ccc(NC(=O)c2ccc(C(=O)c3cc(OC)ccc3OC)cc2)cc1	Rev-erbA mod 46 (no result: ARFGAP1 inh, MsrA inh, ASAP1 inh, sPLA2-III inh) | NR1D1 mod conf 33 | RORg counter inactive
CC(C)(C)c1ccc(C(=O)c2c[nH]c(C(=O)NCc3cccs3)c2)cc1	Rev-erbA mod 96 | NR1D1 mod conf 94 | RORg counter inactive
S=C(NCCCN1CCOCC1)NCCCN1CCOCC1	none
CC(=O)Nc1cccc(NC(C)=C(C#N)C#N)c1	none
Cc1onc(-c2ccccc2)c1C(=O)Nc1cc(C(F)(F)F)ccc1N1CCOCC1	Rev-erbA mod 22 | NR1D1 mod conf 33
O=C(O)CC1S/C(=N\N=C2CCCCCC2)N(c2ccccc2)C1=O (stereo not drawn)	none
COc1ccc(-n2nc(C(=O)c3cccs3)cc(-c3nc4ccccc4[nH]3)c2=N)cc1	none
COc1ccccc1NC(=O)O[C@@H]1CC[C@@]23CCCN2C(=O)CCC[C@H]3C1	none (no result: bovine MsrA act, ARFGAP1 inh, MsrA inh, ASAP1 inh)
COCCNC(=O)C1=NOC(Cn2cc(C#N)c(=O)n(C)c2=O)C1 (stereo not drawn)	none
Cc1c(C)c2cc3c(C)coc3cc2oc1=O	none
O=C(COC(=O)c1c(F)cccc1Cl)NC1CCCCC1	none
CCc1nnc(NC(=O)CSc2nc3cc4c(cc3cc2C)OCCO4)s1	Rev-erbA mod 47 | NR1D1 mod conf 47 | RORg counter inactive
